Test results as given in ChEMBL document CHEMBL1138018, “Discovery and SAR of 2-aminothiazole inhibitors of cyclin-dependent kinase 5/p25 as a potential treatment for Alzheimer's disease” (Bioorg Med Chem Lett, 2004).

Legend:
[1] = biological target: T1, Cyclin-dependent kinase 2/cyclin E1 (Homo sapiens, UniProt P24941); test: Concentration required for inhibition of cyclin dependant kinase 2-cyclin E was measured by scintillation proximity assay; assay type: protein-complex assay
Procedure, shortened: (§1)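 Kinase activity was read by scintillation proximity assay against cdk5/p25 and cdk2/cyclin E, with the same final ATP concentration in both assays. ATP Km was measured separately for each enzyme. Each IC50 came from a six-point dose–response curve run in triplicate.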

[2] = Ratio of inhibition of cyclin dependant kinase 2-cyclin E to that of cyclin-dependent kinase 5
Procedure, shortened: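 Selectivity is the cdk2/cyclin E IC50 divided by the cdk5/p25 IC50 (k2/k5). Both IC50s came from six-point triplicate dose–response curves in scintillation proximity assays run at the same final ATP concentration.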

[3] = biological target: Cyclin-dependent kinase 5 (Homo sapiens, UniProt Q00535); test: Concentration required for inhibition of cyclin-dependent kinase 5 was measured by scintillation proximity assay; procedure, shortened: as §1
[4] = biological target: T1, Cyclin-dependent kinase 2/cyclin E1; test: Concentration required for 50% inhibition of cyclin dependant kinase 2-cyclin E was measured by scintillation proximity assay; assay type: protein-complex assay; procedure, shortened: as §1

Sequence of Cyclin-dependent kinase 5 (Q00535 whole entry): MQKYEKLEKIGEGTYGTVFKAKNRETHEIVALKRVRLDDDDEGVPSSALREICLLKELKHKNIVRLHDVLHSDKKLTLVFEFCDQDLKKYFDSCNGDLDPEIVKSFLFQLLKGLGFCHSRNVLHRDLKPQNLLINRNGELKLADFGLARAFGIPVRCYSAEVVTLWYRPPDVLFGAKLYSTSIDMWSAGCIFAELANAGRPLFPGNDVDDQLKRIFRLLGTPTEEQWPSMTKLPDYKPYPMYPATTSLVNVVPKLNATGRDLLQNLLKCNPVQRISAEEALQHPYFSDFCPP

Compound | IC50 [1] | Ratio [2] | IC50 [3] | IC50 [4]
CC(C)C(=O)Nc1ncc(C(C)C)s1 | 318 nM | 1 | 321 nM | 
CCCCCc1cnc(NC(=O)Cc2ccccc2)s1 | 4120 nM | 1.2 | 3270 nM | 
O=C(Cn1ccc2ccccc21)Nc1ncc(C2CCC2)s1 | 100 nM | 2.1 | 48 nM | 
CC(C)c1cnc(NC(=O)Oc2ccccc2)s1 |  | 0.6 | 1600 nM | 980 nM
O=C(Cc1ccccc1)Nc1ncc(C2=CCCC2)s1 | 6510 nM | 1 | 6530 nM | 
CC(C)c1cnc(NC(=O)c2ccccc2)s1 |  | 0.9 | 1150 nM | 1020 nM
CN(C)c1cnc(NC(=O)Cc2ccccc2)s1 | 4810 nM | 1.2 | 3990 nM | 
O=C(Nc1ccc2ncccc2c1)Nc1ncc(C2CCC2)s1 | 167 nM | 3.8 | 44 nM | 
O=C(Nc1ncc(C2CCC2)s1)Nc1cccc2c[nH]nc12 | 650 nM | 3.4 | 190 nM | 
CSc1cnc(NC(=O)Cc2ccccc2)s1 | 105 nM | 1.2 | 91 nM | 
O=C(Cc1ccccc1)Nc1ncc(Br)s1 | 480 nM | 0.5 | 900 nM | 
O=C(Nc1ncc(C2CCC2)s1)Nc1cccc2nn[nH]c12 | 106 nM |  | 41 nM | 
O=C(Nc1ccccc1)Nc1ncc(C2CCC2)s1 | 290 nM | 1.6 | 183 nM | 
O=C(Nc1ccc2cnccc2c1)Nc1ncc(C2CCC2)s1 | 176 nM | 4 | 44 nM | 
CC(C)c1cnc(NC(=O)C(=O)c2ccccc2)s1 |  | 2.1 | 4580 nM | 9770 nM
CCc1cnc(NC(=O)Cc2ccccc2)s1 |  | 0.7 | 621 nM | 412 nM
CC(=O)c1cnc(NC(=O)Cc2ccccc2)s1 | 4600 nM | 0.6 | 7670 nM | 
CC(C)c1cnc(NC(=O)Cc2ccccc2)s1 |  | 1.5 | 64 nM | 98 nM
O=C(Cc1ccccc1)Nc1ncc(C2CCCCC2)s1 | 997 nM | 2.6 | 390 nM | 
CC(C)c1cnc(NC(=O)Nc2ccccc2)s1 |  | 2.6 | 102 nM | 265 nM
O=C(Cc1ccccc1)Nc1ncc(-c2ccccc2)s1 | 2000 nM | 1.3 | 1570 nM | 
O=C(Cc1ccccc1)Nc1ncc(C2CCCC2)s1 | 155 nM | 2.4 | 64 nM | 
O=C(Nc1ncc(C2CCC2)s1)Nc1cccc2[nH]nnc12 |  | 2.6 |  | 

Further compounds by falling IC50 [3], results first:

IC50 [1] | Ratio [2] | IC50 [3] | IC50 [4] | Compound
74 nM | 3 | 25 nM |  | O=C(Cc1ccccc1)Nc1ncc(C2CCC2)s1
40 nM | 2.5 | 16 nM |  | O=C(Cc1c[nH]c2ccccc12)Nc1ncc(C2CCC2)s1
26 nM | 2.2 | 13 nM |  | Cc1cc2ncn(CC(=O)Nc3ncc(C4CCC4)s3)c2cc1C
70 nM | 5.4 | 13 nM |  | O=C(Cc1cccc2cnccc12)Nc1ncc(C2CCC2)s1
43 nM | 3.3 | 13 nM |  | O=C(Nc1ncc(C2CCC2)s1)Nc1cccc2ncccc12
16 nM | 1.3 | 12 nM |  | Cc1nc2ccc(CC(=O)Nc3ncc(C4CCC4)s3)cc2s1
26 nM | 2.6 | 10 nM |  | O=C(Cc1ccc2ncccc2c1)Nc1ncc(C2CCC2)s1
96 nM | 12 | 8 nM |  | O=C(Nc1ncc(C2CCC2)s1)Nc1cccc2cnccc12
33 nM | 4.7 | 7 nM |  | O=C(Cc1ccc2[nH]cnc2c1)Nc1ncc(C2CCC2)s1
55 nM | 11 | 5 nM |  | O=C(Nc1ncc(C2CCC2)s1)Nc1cccc2ccncc12
